Experiment [1] concerns Mycobacterium tuberculosis. Kind of experiment: Antitubercular activity against Mycobacterium tuberculosis H37Rv assessed as growth inhibition after 21 days by micro-broth dilution method. It is filed as functional. As to conditions: 504 h. On the technique in general: Broth dilution looks for growth in wells or tubes with falling amounts of substance.
The next experiment concerns HCT-116. Kind of experiment: Cytotoxicity against human HCT116 cells after 4 days by WST-1 assay. It is filed as functional, cell-based. As to conditions: HCT-116, 96 h. In short, it runs like this: (§1)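 Cells were cultured in DMEM with 10% fetal calf serum and seeded at 3000 per well. After 24 h they were treated with 100 nM to 50 μM compound, 8 replicates per concentration, for 4 days. Viability was read by WST-1 and reported as IC50.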
(In general: Tetrazolium dyes change colour on reduction, which living cells bring about.)

The nature of experiment [2]: Cytotoxicity against human GM637 cells after 4 days by WST-1 assay. In kind it is cell-based. As to conditions: GM637, 96 h. The procedure, abridged:
as §1

Experiment [3] deals with Mycobacterium tuberculosis. Kind of experiment: Antitubercular activity against Mycobacterium tuberculosis H37Rv assessed as growth inhibition. It is filed as functional. In short, it runs like this:
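M. tuberculosis H37Rv grown at 37 °C in Middlebrook 7H9 with 0.05% Tween 80, or on 7H11 agar with OADC. Culture dilutions of about 10^5-10^6 cfu/ml were streaked onto 7H11 plates holding 0.25 µg/mL to 40 µg/mL drug. Plates were incubated at 37 °C for about 21 days, and MIC was read from visual growth.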

We go through 30 molecules from ChEMBL document CHEMBL2434843, “Synthesis and evaluation of α-ketotriazoles and α,β-diketotriazoles as inhibitors of Mycobacterium tuberculosis” (Eur J Med Chem, 2013).

Each structure is given as a SMILES string. Converted amounts (≈) assume the structure as drawn.

On to `COc1ccccc1C(=O)C(=O)c1cn(Cc2ccccc2)nn1`, for which the MIC in experiment [1] was found to be 12.4 µM (≈ 4 µg/mL). Moreover, the IC50 (in the experiment with HCT-116; in experiment [2]) was greater than 50 µM each time.
As for `O=C(Cc1ccccc1)c1cn(Cc2ccc([N+](=O)[O-])cc2)nn1`, the IC50 (in the experiment on HCT-116; in experiment [2]) was greater than 50 µM in each case.
`O=C(C(=O)c1cn(Cc2ccccc2)nn1)c1ccccc1`: the MIC in experiment [1] was determined as 172 µM (≈ 50 µg/mL). For the same molecule, the IC50 (in the experiment on HCT-116; in experiment [2]) was greater than 50 µM throughout.
Turning to `O=C(C(=O)c1ccc(Cl)cc1Cl)c1cn(Cc2ccc([N+](=O)[O-])cc2)nn1`, in experiment [1], the MIC was determined as 79 µM (≈ 32 µg/mL). Besides, the IC50 (in the experiment on HCT-116; in experiment [2]) was greater than 50 µM in each case.
Consider `O=C(C(=O)c1ccc(Cl)cc1Cl)c1cn(C2CCCCC2)nn1`, for which the minimum inhibitory concentration (MIC) in experiment [1] was found to be 43.7 µM (≈ 15.4 µg/mL).
Consider `Cc1cc(C)cc(Cn2cc(C(=O)Cc3ccccc3)nn2)c1`, for which the IC50 (in the experiment on HCT-116; in experiment [2]) was greater than 50 µM in each case.
As to `COc1cc(Cn2cc(C(=O)C(=O)c3ccc(Cl)cc3Cl)nn2)cc(OC)c1`, the minimal inhibitory concentration (MIC) in experiment [1] stood at 9.51 µM (≈ 4 µg/mL). For the same molecule, the concentration for half-maximal inhibition (IC50) (in the experiment with HCT-116; in experiment [2]) was greater than 50 µM in each case.
For the molecule `COC(=O)c1ccc(Cn2cc(C(=O)C(=O)c3ccc(Cl)cc3Cl)nn2)o1`, in experiment [1], the MIC worked out at 39.2 µM (≈ 16 µg/mL).
For `CCCCCCCCn1cc(C(=O)Cc2ccccc2)nn1`, the IC50 (in the experiment on HCT-116; in experiment [2]) was greater than 50 µM in each case.
`COc1ccc(CC(=O)c2cn(CCc3ccccc3)nn2)cc1`: the MIC in experiment [1] was greater than 112 µM.
On to `O=C(C(=O)c1ccc(Cl)cc1Cl)c1cn(Cc2ccccc2)nn1`, for which the MIC in experiment [1] came to 6.9 µM (≈ 2.49 µg/mL). In addition, the IC50 (with HCT-116; in experiment [2]) was greater than 50 µM each time.
Regarding `COc1ccc(C(=O)C(=O)c2cn(Cc3ccccc3)nn2)cc1`, the MIC in experiment [1] was 7.6 µM (≈ 2.44 µg/mL). For the same molecule, the IC50 (in the experiment with HCT-116; in experiment [2]) was greater than 50 µM throughout.
With `O=C(Cc1ccc(Cl)cc1Cl)c1cn(CCc2ccccc2)nn1`, the MIC in experiment [1] is greater than 88.8 µM.
Consider `COc1cc(Cn2cc(C(=O)C(=O)c3ccccc3)nn2)cc(OC)c1`, for which the MIC in experiment [1] was found to be 11.4 µM (≈ 4 µg/mL). Besides, the IC50 (in the experiment on HCT-116; in experiment [2]) was greater than 50 µM throughout.
For `COc1cc(Cn2cc(C(=O)C(=O)c3ccc([N+](=O)[O-])cc3)nn2)cc(OC)c1`, the MIC in experiment [1] was 161 µM (≈ 64 µg/mL). Further, the IC50 (in the experiment on HCT-116; in experiment [2]) was greater than 50 µM throughout.
Consider `CCCCCCCCc1cn(CC(=O)OCC)nn1`, for which the MIC in experiment [3] stood at 1.9 µg/mL (≈ 7.11 µM).
Take `COc1ccc(CCn2cc(C(=O)C(=O)c3ccc(OC)cc3)nn2)cc1`: in experiment [1], the MIC is greater than 87.6 µM.
Same read-out and setting: as for `NNC(=O)c1ccncc1` [ISONIAZID], the figure is 0.4 µM (≈ 0.0549 µg/mL).
Turning to `COc1ccc(C(=O)C(=O)c2cn(CCc3ccccc3)nn2)cc1`, in experiment [1], the minimal inhibitory concentration (MIC) is greater than 95.4 µM. The IC50 (in the experiment on HCT-116; in experiment [2]) was greater than 50 µM throughout.
Take `CCCCCCCCn1cc(C(=O)C(=O)c2ccc(Cl)cc2Cl)nn1`: in experiment [1], the MIC was determined as 80.7 µM (≈ 30.9 µg/mL). Besides, the IC50 (with HCT-116; in experiment [2]) was greater than 50 µM each time.
`Cc1cc(C)cc(Cn2cc(C(=O)C(=O)c3ccccc3)nn2)c1`: in experiment [1], the MIC stood at 50 µM (≈ 16 µg/mL). Moreover, the IC50 (with HCT-116; in experiment [2]) was greater than 50 µM each time.
Take `O=C(C(=O)c1ccc(Cl)cc1Cl)c1cn(CCc2ccccc2)nn1`: the MIC in experiment [1] stood at 13.4 µM (≈ 5.01 µg/mL). For the same molecule, the IC50 (with HCT-116; in experiment [2]) was greater than 50 µM in each case.
With `COc1ccc(CCn2cc(C(=O)Cc3ccc(OC)cc3)nn2)cc1`, the MIC in experiment [1] is greater than 91.1 µM.
For `O=C(C(=O)c1cn(Cc2ccccc2)nn1)c1ccc([N+](=O)[O-])cc1`, the MIC in experiment [1] was 95.1 µM (≈ 32 µg/mL). Also, the IC50 (in the experiment on HCT-116; in experiment [2]) was greater than 50 µM each time.
As for `COc1cc(Cn2cc(C(=O)C(=O)c3ccccc3OC)nn2)cc(OC)c1`, the MIC in experiment [1] was found to be 21 µM (≈ 8.01 µg/mL). Further, the IC50 (in the experiment with HCT-116; in experiment [2]) was greater than 50 µM each time.
For `CCCCCCCCn1cc(C(=O)C(=O)c2ccccc2)nn1`, in experiment [1], the MIC came to 51 µM (≈ 16 µg/mL).
Consider `O=C(Cc1ccccc1)c1cn(Cc2ccccc2)nn1`, for which the IC50 (in the experiment on HCT-116; in experiment [2]) was greater than 50 µM in each case.
In the case of `O=C(Cc1ccc(Cl)cc1Cl)c1cn(Cc2ccccc2)nn1`, the IC50 (in the experiment with HCT-116; in experiment [2]) was greater than 50 µM each time.
For `CCCCCCCCn1cc(C(=O)Cc2ccc(Cl)cc2Cl)nn1`, in experiment [1], the MIC was 20.9 µM (≈ 7.7 µg/mL).
For the molecule `O=C(C(=O)c1cn(Cc2ccc([N+](=O)[O-])cc2)nn1)c1ccccc1`, the MIC in experiment [1] was determined as 11.9 µM (≈ 4 µg/mL). Further, the IC50 (in the experiment on HCT-116; in experiment [2]) was greater than 50 µM in each case.

Usually MIC stands for the lowest concentration that inhibits growth of the organism. A word on the IC50: it is the point on the concentration scale where inhibition reaches its midpoint. A lower IC50 goes with greater potency in that assay.
